The values below come from ChEMBL document CHEMBL1149154, “Comparative molecular field analysis and comparative molecular similarity indices analysis of thalidomide analogues as angiogenesis inhibitors” (2004).

By Inhibition is commonly meant the relative decrease from the control value, in per cent.

For this experiment, the species on record is Rattus norvegicus. In words: Inhibition of microvessel outgrowth in the rat aortic ring assay. On the set-up: concentration or dose not given beside the values. Format: functional, Aorta. In a few lines: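 Aortic 1 mm cross-sections from 6–8-week-old male Sprague–Dawley rats, periadventitial fat removed, embedded between Matrigel layers (37 °C, 5% CO2). Cultured 24 h in EGM-II, then switched to EBM-II with 2% FBS, amphotericin B and gentamicin. Compounds in DMSO added to medium daily for 4 days (vehicle 0.5% DMSO; carboxyamidotriazole positive control). Microvessel growth photographed on day 5.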

For `O=C1c2ccccc2C(=O)N1c1cnc(O)nc1O`, the Inhibition came to 5.75%.

Regarding `O=C1CC(N2C(=O)c3ccccc3C2=O)C(=O)N1` (centres undefined), the Inhibition was found to be 9.75%. For the molecule `O=C1c2c(F)c(F)c(F)c(F)c2C(=O)N1c1ccc(F)cc1F`, the Inhibition was 39.75%.

On to `[N-]=[N+]=NCN1C(=O)CCC(N2C(=O)c3ccccc3C2=O)C1=O` (centres undefined), for which the Inhibition is reported as 24.67%. With `CC(C)C(N)C(=O)OCN1C(=O)CCC(N2C(=O)c3ccccc3C2=O)C1=O.Cl` (centres undefined) the figure was 88%. The same measure for `O=C1CCC(N2Cc3ccccc3C2=O)C(=O)N1` (centres undefined): 11.25%.

For `CCC1(N2C(=O)c3c(F)c(F)c(F)c(F)c3C2=O)C(=O)NC(=O)N(c2ccccc2)C1=O` (centres undefined), the Inhibition was 75.75%.

As to `O=C1c2c(F)c(F)c(F)c(F)c2C(=O)N1c1cnc(O)nc1O`, the Inhibition stood at 15.25%. The same measure for `O=C1c2cccc([N+](=O)[O-])c2C(=O)N1c1cn(-c2ccccc2)c(=O)[nH]c1=O`: -23.33%; for `NC(=O)c1ccc[n+](CN2C(=O)CCC(N3C(=O)c4ccccc4C3=O)C2=O)c1.[Cl-]` (centres undefined): 29.67%. Take `Cl.NCC(=O)OCN1C(=O)CCC(N2C(=O)c3ccccc3C2=O)C1=O` (centres undefined): the Inhibition is 71.33%.

As for `O=C1CCC(N2C(=O)c3ccc(O)c(O)c3C2=O)C(=O)N1` (centres undefined), the Inhibition is recorded as 10.25%. For `NC(Cc1ccccc1)C(=O)OCN1C(=O)CCC(N2C(=O)c3ccccc3C2=O)C1=O` (centres undefined), the Inhibition turned out to be 4%. For `O=C1CCC(N2C(=O)c3cc(O)c(O)cc3C2=O)C(=O)N1` (centres undefined), the Inhibition is 38.75%.

As for `CCOCN1C(=O)CCC(N2C(=O)c3ccccc3C2=O)C1=O` (centres undefined), the Inhibition is on record as 32%. With `Cc1ccc(C)c2c1C(=O)N(c1ccc(F)cc1F)C2=O` the figure was 18%; with `NC(=O)C(CCC(=O)O)N1C(=O)c2ccccc2C1=O` (centres undefined), 15.25%; with `O=C1c2ccccc2C(=O)N1c1ccc(F)cc1F`, -4.75%. Turning to `O=C(O)CN1C(=O)CCC(N2C(=O)c3ccccc3C2=O)C1=O` (centres undefined), the Inhibition is on record as 39.75%. Consider `O=C1NC(=O)C(N2C(=O)c3ccccc3C2=O)CC1O` (centres undefined), for which the Inhibition came out at 3.75%.

As for `CC(C)(C)OC(=O)C(C(=O)NC(C(=O)O)C(=O)O)N1C(=O)c2ccccc2C1=O` (centres undefined), the Inhibition was 13.25%. Consider `COc1cc2c(cc1OC)C(=O)N(C1CCC(=O)NC1=O)C2=O` (centres undefined), for which the Inhibition was determined as 23.25%. With `CC(C)(C)OC(=O)NCC(=O)OCN1C(=O)CCC(N2C(=O)c3ccccc3C2=O)C1=O` (centres undefined), the Inhibition was 40.25%. As for `CCC1(N2C(=O)c3ccccc3C2=O)C(=O)NC(=O)N(c2ccccc2)C1=O` (centres undefined), the Inhibition was -0.5%. The same measure for `O=C(O)CCC(NC(C(=O)O)N1C(=O)c2ccccc2C1=O)C(=O)O` (centres undefined): 25.75%; for `O=C(O)CCC(C(=O)O)N1C(=O)c2ccccc2C1=O` (centres undefined): 10.75%. `CC(C(=O)OCN1C(=O)CCC(N2C(=O)c3ccccc3C2=O)C1=O)N(C)C(=O)OC(C)(C)C` (centres undefined): the Inhibition was 56.5%.

For `O=C1CCC(N2C(=O)c3ccccc3C2=O)C(=O)N1CO` (centres undefined), the Inhibition is 21%. `CC(C)CCCC(C)C1CCC2C3CC=C4CC(OC(=O)N5C(=O)CCC(N6C(=O)c7ccccc7C6=O)C5=O)CCC4(C)C3CCC12C` (centres undefined): the Inhibition is reported as 50%. `O=C(O)C(C(=O)O)N1C(=O)c2ccccc2C1=O`: the Inhibition is -2%.

On to `CCC1(N2C(=O)c3cccc([N+](=O)[O-])c3C2=O)C(=O)NC(=O)N(c2ccccc2)C1=O` (centres undefined), for which the Inhibition came out at 1.75%. For the molecule `O=C1CCC(NC(=O)C(C(=O)O)N2C(=O)c3ccccc3C2=O)C(=O)N1` (centres undefined), the Inhibition turned out to be 11.67%. Turning to `O=C1CCC(N2C(=O)c3ccccc3C2=O)C(=O)O1` (centres undefined), the Inhibition amounted to 42%.

Consider `CC(C)(C)OC(=O)NC(Cc1ccccc1)C(=O)OCN1C(=O)CCC(N2C(=O)c3ccccc3C2=O)C1=O` (centres undefined), for which the Inhibition is 33.75%. With `CC(C)CCCC(C)C1CCC2C3CC=C4CC(OC(=O)CN5C(=O)CCC(N6C(=O)c7ccccc7C6=O)C5=O)CCC4(C)C3CCC12C` (centres undefined) the figure was 25.25%.

With `COCN1C(=O)CCC(N2C(=O)c3ccccc3C2=O)C1=O` (centres undefined), the Inhibition was determined as 13%. With `NC(=O)CCC(C(=O)O)N1C(=O)c2ccccc2C1=O` (centres undefined) [2-PHTHALIMIDOGLUTARAMIC ACID] the figure was 1.75%.

`Nc1cccc2c1C(=O)N(C1CCC(=O)NC1=O)C2=O` (centres undefined) [POMALIDOMIDE]: the Inhibition is listed as 5.5%.

In the case of `O=C1NCCCC1N1C(=O)c2ccccc2S1(=O)=O` (centres undefined) [SUPIDIMIDE], the Inhibition turned out to be 4.5%.
